Test results published in ChEMBL document CHEMBL2380295, “Structure-activity studies on the side chain of a simplified analog of aplysiatoxin (aplog-1) with anti-proliferative activity” (Bioorg Med Chem, 2013).

Experiments:
[1] = Growth inhibition of human HBC4 cells after 48 hrs by sulforhodamine B assay; type: functional; details: HBC4, 48 h
How it was run: (§1)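 Yamori 39-line human cancer panel, NCI method with modifications. Cells plated in RPMI 1640 plus 5% FBS, attached overnight, then exposed 48 h to compound at 10^-8, 10^-7, 10^-6, 10^-5 and 10^-4 M. Sulforhodamine B staining read at 525 nm; % growth = 100[(T−T0)/(C−T0)] from duplicate-point averages, with T0 the time-zero absorbance. GI50 is the concentration giving 50.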

[2] = test system: SNB-75; test: Growth inhibition of human SNB75 cells after 48 hrs by sulforhodamine B assay; type: functional; details: SNB-75, 48 h; how it was run: as §1
[3] = test system: HCT-116; test: Growth inhibition of human HCT116 cells after 48 hrs by sulforhodamine B assay; type: functional; details: HCT-116, 48 h; how it was run: as §1
[4] = test system: SF-295; test: Growth inhibition of human SF295 cells after 48 hrs by sulforhodamine B assay; type: functional; details: SF-295, 48 h; how it was run: as §1
[5] = test system: MKN-74; test: Growth inhibition of human MKN74 cells after 48 hrs by sulforhodamine B assay; type: functional; details: MKN-74, 48 h; how it was run: as §1
[6] = test system: OVCAR-4; test: Growth inhibition of human OVCAR4 cells after 48 hrs by sulforhodamine B assay; type: functional; details: OVCAR-4, 48 h; how it was run: as §1
[7] = Growth inhibition of human RXF631L cells after 48 hrs by sulforhodamine B assay; type: functional; details: RXF 631, 48 h; how it was run: as §1
[8] = test system: MCF7; test: Growth inhibition of human MCF7 cells after 48 hrs by sulforhodamine B assay; type: functional; details: MCF7, 48 h; how it was run: as §1
[9] = test system: SF-268; test: Growth inhibition of human SF268 cells after 48 hrs by sulforhodamine B assay; type: functional; details: SF-268, 48 h; how it was run: as §1
[10] = test system: NCI-H226; test: Growth inhibition of human NCI-H226 cells after 48 hrs by sulforhodamine B assay; type: functional; details: NCI-H226, 48 h; how it was run: as §1
[11] = test system: SK-OV-3; test: Growth inhibition of human SKOV3 cells after 48 hrs by sulforhodamine B assay; type: functional; details: SK-OV-3, 48 h; how it was run: as §1
[12] = test system: NCI-H522; test: Growth inhibition of human NCI-H522 cells after 48 hrs by sulforhodamine B assay; type: functional; details: NCI-H522, 48 h; how it was run: as §1
[13] = test system: Human gammaherpesvirus 4; test: Induction of EBV-early antigen expressed in human Raji cells at 10^-6 M after 48 hrs by immunofluorescence assay relative to control; type: organism-based; details: human gammaherpesvirus 4, raji, 1 µM
How it was run: (§2)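 Raji B-lymphoblastoid cells (5 × 10^5/mL) in RPMI 1640 with 10% FBS, with 4 mM sodium n-butyrate as synergist and test compound at 10^-7 or 10^-6 M (final DMSO 0.4%). Incubated 48 h at 37 °C under 5% CO2. Smears were stained by indirect immunofluorescence using NPC patient serum and FITC anti-human IgG. At least 500 cells counted; % EA-positive recorded; n = 3, SEM.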

[14] = test system: HCT-15; test: Growth inhibition of human HCT15 cells after 48 hrs by sulforhodamine B assay; type: functional; details: HCT-15, 48 h; how it was run: as §1
[15] = test system: LOX IMVI; test: Growth inhibition of human LOXIMVI cells after 48 hrs by sulforhodamine B assay; type: functional; how it was run: as §1
[16] = Growth inhibition of human HCC2998 cells after 48 hrs by sulforhodamine B assay; type: functional; details: HCC 2998, 48 h; how it was run: as §1
[17] = test system: Human gammaherpesvirus 4; test: Induction of EBV-early antigen expressed in human Raji cells at 10^-7 M after 48 hrs by immunofluorescence assay relative to control; type: organism-based; details: human gammaherpesvirus 4, raji, 0.1 µM; how it was run: as §2
[18] = test system: MKN-28; test: Growth inhibition of human MKN28 cells after 48 hrs by sulforhodamine B assay; type: functional; details: MKN-28, 48 h; how it was run: as §1
[19] = test system: MKN-45; test: Growth inhibition of human MKN45 cells after 48 hrs by sulforhodamine B assay; type: functional; details: MKN-45, 48 h; how it was run: as §1
[20] = test system: HT-29; test: Growth inhibition of human HT-29 cells after 48 hrs by sulforhodamine B assay; type: functional; details: HT-29, 48 h; how it was run: as §1
[21] = test system: St-4; test: Growth inhibition of human St-4 cells after 48 hrs by sulforhodamine B assay; type: functional; details: St-4, 48 h; how it was run: as §1
[22] = test system: MDA-MB-231; test: Growth inhibition of human MDA-MB-231 cells after 48 hrs by sulforhodamine B assay; type: functional; details: MDA-MB-231, 48 h; how it was run: as §1
[23] = test system: PC-3; test: Growth inhibition of human PC3 cells after 48 hrs by sulforhodamine B assay; type: functional; details: PC-3, 48 h; how it was run: as §1
[24] = test system: DMS-114; test: Growth inhibition of human DMS114 cells after 48 hrs by sulforhodamine B assay; type: functional; details: DMS-114, 48 h; how it was run: as §1
[25] = test system: NCI-H23; test: Growth inhibition of human NCI-H23 cells after 48 hrs by sulforhodamine B assay; type: functional; details: NCI-H23, 48 h; how it was run: as §1
[26] = test system: OVCAR-3; test: Growth inhibition of human OVCAR3 cells after 48 hrs by sulforhodamine B assay; type: functional; details: OVCAR-3, 48 h; how it was run: as §1
[27] = test system: DU-145; test: Growth inhibition of human DU145 cells after 48 hrs by sulforhodamine B assay; type: functional; details: DU-145, 48 h; how it was run: as §1
[28] = Growth inhibition of human HBC5 cells after 48 hrs by sulforhodamine B assay; type: functional; details: HBC5, 48 h; how it was run: as §1
[29] = test system: DMS-273; test: Growth inhibition of human DMS273 cells after 48 hrs by sulforhodamine B assay; type: functional; details: DMS-273, 48 h; how it was run: as §1
[30] = test system: U-251; test: Growth inhibition of human U251 cells after 48 hrs by sulforhodamine B assay; type: functional; details: U-251, 48 h; how it was run: as §1
[31] = test system: NCI-H460; test: Growth inhibition of human NCI-H460 cells after 48 hrs by sulforhodamine B assay; type: functional; details: NCI-H460, 48 h; how it was run: as §1
[32] = test system: ACHN; test: Growth inhibition of human ACHN cells after 48 hrs by sulforhodamine B assay; type: functional; how it was run: as §1
[33] = Growth inhibition of human BSY1 cells after 48 hrs by sulforhodamine B assay; type: functional; details: BSY-1, 48 h; how it was run: as §1
[34] = test system: SF-539; test: Growth inhibition of human SF539 cells after 48 hrs by sulforhodamine B assay; type: functional; details: SF-539, 48 h; how it was run: as §1
[35] = biological target: T1, Protein kinase C delta type (Homo sapiens, UniProt Q05655); test: Inhibition of [3H]PDBu binding to PKCdelta-C1A domain peptide (unknown origin)
How it was run: (§3)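 Competitive [3H]PDBu binding used 14 or 40 nM PKCδ C1 peptide and 20 nM [3H]PDBu (19.6 Ci/mmol), in 50 mM Tris-maleate (pH 7.4 at 4 °C) with 50 µg/mL phosphatidylserine, 3 mg/mL bovine γ-globulin and varied inhibitor concentrations. IC50 was taken as 50% inhibition of specific binding. Ki was derived by the Sharkey–Blumberg method.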

[36] = Cytotoxicity against human Raji cells assessed as cell viability at 10^-7 M; type: cell-based; details: read-out: Activity
[37] = test system: KM12; test: Growth inhibition of human KM12 cells after 48 hrs by sulforhodamine B assay; type: functional; details: KM12, 48 h; how it was run: as §1
[38] = Growth inhibition of human MKN1 cells after 48 hrs by sulforhodamine B assay; type: functional; details: MKN-1, 48 h; how it was run: as §1
[39] = Cytotoxicity against human Raji cells assessed as cell viability at 10^-6 M; type: cell-based; details: read-out: Activity
[40] = test system: OVCAR-5; test: Growth inhibition of human OVCAR5 cells after 48 hrs by sulforhodamine B assay; type: functional; details: OVCAR-5, 48 h; how it was run: as §1
[41] = test system: OVCAR-8; test: Growth inhibition of human OVCAR8 cells after 48 hrs by sulforhodamine B assay; type: functional; details: OVCAR-8, 48 h; how it was run: as §1
[42] = biological target: T1, Protein kinase C delta type; test: Inhibition of [3H]PDBu binding to PKCdelta-C1B domain peptide (unknown origin); how it was run: as §3
[43] = test system: A549; test: Growth inhibition of human A549 cells after 48 hrs by sulforhodamine B assay; type: functional; details: A549, 48 h; how it was run: as §1
[44] = test system: MKN-7; test: Growth inhibition of human MKN7 cells after 48 hrs by sulforhodamine B assay; type: functional; details: MKN-7, 48 h; how it was run: as §1
[45] = Octanol-water partition coefficient, log P of the compound by HPLC analysis; type: physicochemical
How it was run: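 log P was estimated from HPLC retention, with column dead time measured using unretained formamide.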

[46] = test system: SNB-78; test: Growth inhibition of human SNB78 cells after 48 hrs by sulforhodamine B assay; type: functional; details: SNB-78, 48 h; how it was run: as §1

T1 sequence (Q05655 whole entry, the tested form may be a part): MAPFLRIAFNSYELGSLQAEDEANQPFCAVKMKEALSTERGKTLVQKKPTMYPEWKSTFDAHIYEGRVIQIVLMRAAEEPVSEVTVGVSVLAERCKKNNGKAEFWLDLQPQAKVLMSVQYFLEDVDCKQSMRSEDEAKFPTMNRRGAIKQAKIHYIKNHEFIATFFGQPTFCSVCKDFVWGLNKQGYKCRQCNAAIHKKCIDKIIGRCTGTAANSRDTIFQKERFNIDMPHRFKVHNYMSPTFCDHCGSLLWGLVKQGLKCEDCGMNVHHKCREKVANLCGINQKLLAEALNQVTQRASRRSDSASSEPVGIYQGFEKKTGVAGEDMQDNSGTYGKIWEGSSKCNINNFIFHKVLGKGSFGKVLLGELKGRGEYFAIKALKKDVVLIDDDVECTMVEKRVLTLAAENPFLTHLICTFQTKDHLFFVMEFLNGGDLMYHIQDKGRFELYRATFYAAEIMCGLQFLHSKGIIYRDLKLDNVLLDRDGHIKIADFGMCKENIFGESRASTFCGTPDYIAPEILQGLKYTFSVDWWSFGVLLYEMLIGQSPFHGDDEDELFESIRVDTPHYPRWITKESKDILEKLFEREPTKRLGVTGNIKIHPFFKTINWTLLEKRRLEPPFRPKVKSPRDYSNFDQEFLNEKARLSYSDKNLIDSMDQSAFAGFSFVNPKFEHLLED

In the case of `CC1(C)CC[C@@H]2CC(=O)O[C@@H](CO)CC(=O)O[C@@H]3C[C@@H](CCCCc4ccc(I)c(O)c4)O[C@@]1(C3)O2`, the GI50 [1] is reported as 295 nM, the GI50 [2] is reported as 12.3 µM and the GI50 [3] is reported as 10.2 µM. It also gave a GI50 [4] of 4.07 µM, a GI50 [5] of 11.7 µM and a GI50 [6] of 13.2 µM. The GI50 [7] was 12 µM, the GI50 [8] was 12.3 µM and the GI50 [9] was 13.8 µM. It also gave a GI50 [10] of 12 µM, a GI50 [11] of 14.8 µM and a GI50 [12] of 12 µM. For the same compound, the Activity [13] was 2.3%, the GI50 [14] was 15.5 µM and the GI50 [15] was 2880 nM. For the same compound, the GI50 [16] was 1620 nM, the Activity [17] was 2.1% and the GI50 [18] was 617 nM. For the same compound, the GI50 [19] was 11.7 µM, the GI50 [20] was 14.5 µM and the GI50 [21] was 933 nM. It also gave a GI50 [22] of 1580 nM, a GI50 [23] of 3.09 µM and a GI50 [24] of 10.7 µM. The GI50 [25] was 11 µM, the GI50 [26] was 6.31 µM and the GI50 [27] was 11.7 µM. For the same compound, the GI50 [28] was 15.8 µM, the GI50 [29] was 191 nM and the GI50 [30] was 14.5 µM. The GI50 [31] was 6.03 µM, the GI50 [32] was 10 µM and the GI50 [33] was 11 µM. The GI50 [34] was 12 µM, the Ki [35] was 82 nM and the viability at 0.1 µM [36] was 50%. For the same compound, the GI50 [37] was 10.5 µM, the GI50 [38] was 11.2 µM and the viability at 1 µM [39] was 40%. For the same compound, the GI50 [40] was 4.47 µM, the GI50 [41] was 16.2 µM and the Ki [42] was 1.3 nM. The GI50 [43] was 3.31 µM, the GI50 [44] was 13.5 µM and the logP [45] was 4.3. The GI50 [46] was 17 µM.
`CCCCCCCCCCCCCC(=O)O[C@@H]1[C@@H](C)[C@@]2(O)[C@@H](C=C(CO)C[C@]3(O)C(=O)C(C)=C[C@@H]23)[C@@H]2C(C)(C)[C@]12OC(C)=O` [PHORBOL MYRISTATE ACETATE] gave an Activity [13] of 31.5% and an Activity [17] of 29.4%.
